Screens from PubChem.
Most compounds without a hit are left out; they make up all but 1.5% or so of the library.
SIAE primary: human SIAE inhibitors, primary screen, biochemical, fluorescence polarization, FP-Rh probe, 1536-well HTS; SIAE FP-Rh probe binding; inhibition, % at 9.66 µM; actives 0.69% (n = 370,000); AID 1053197, 2014;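 active means inhibition above a cutoff: mean of compounds within the control limits plus 3 SD of those, cut at about 17% in these data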
HTRA1 inhibitor: HTRA1 serine protease inhibitors, primary screen, biochemical, fluorescence polarization, HTS; AID 504803, 2011; actives 0.5% (n = 340,000); inhibition, % at 5.96 µM; recombinant HTRA1, FP-rhodamine activity-based probe; in the data active means inhibition above about 36%
DAGLB inh: DAGLB lipase inhibitors, primary screen, biochemical, fluorescence, HTS; Diacylglycerol lipase-beta (Homo sapiens), Q8NCG7; HEK293T DAGLB membrane lysate, EnzChek fluorogenic substrate; inhibition, % at 5.17 µM; actives 0.059% (n = 340,000); in the data active means inhibition above about 34%
Target sequence (Q8NCG7 whole entry, looked up): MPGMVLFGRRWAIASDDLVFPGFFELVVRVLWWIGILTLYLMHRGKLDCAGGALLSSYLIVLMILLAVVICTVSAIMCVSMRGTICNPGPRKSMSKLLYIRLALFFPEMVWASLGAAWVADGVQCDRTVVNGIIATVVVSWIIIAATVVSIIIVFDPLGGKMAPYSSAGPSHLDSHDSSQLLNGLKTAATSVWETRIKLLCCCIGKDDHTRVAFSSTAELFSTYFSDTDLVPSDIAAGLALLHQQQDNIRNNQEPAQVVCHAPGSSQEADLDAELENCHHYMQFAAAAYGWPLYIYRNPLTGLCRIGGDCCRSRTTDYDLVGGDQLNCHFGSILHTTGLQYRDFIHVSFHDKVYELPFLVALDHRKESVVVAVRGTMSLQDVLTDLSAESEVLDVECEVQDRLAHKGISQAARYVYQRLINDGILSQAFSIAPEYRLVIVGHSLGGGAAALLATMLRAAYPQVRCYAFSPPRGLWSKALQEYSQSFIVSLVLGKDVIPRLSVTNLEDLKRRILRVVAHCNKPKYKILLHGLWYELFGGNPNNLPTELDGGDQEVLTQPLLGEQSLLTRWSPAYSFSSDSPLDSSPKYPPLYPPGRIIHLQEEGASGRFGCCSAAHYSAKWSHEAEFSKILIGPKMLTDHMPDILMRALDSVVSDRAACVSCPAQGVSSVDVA
TCR CD3 inh: inhibitors of human TCR-CD3 interaction, primary screen, biochemical, fluorescence, TAMRA-labeled TCR probe; inhibition, % at 9.4 µM; actives 0.37% (n = 360,000); AID 651800, 2012;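 further: recombinant mutant TCR 2C K166C tagged with TAMRA read by polarization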
mABHD4 FP: ABHD4 inhibitors, primary screen, biochemical, fluorescence polarization, mouse; (Lyso)-N-acylphosphatidylethanolamine lipase (Mus musculus), Q8VD66; inhibition, % at 8.92 µM; purified mABHD4, FP-Rh probe fluorescence polarization; actives 0.54% (n = 370,000);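 active means inhibition exceeding the mean over every tested compound plus 3 SD, cut at about 30% in these data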
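Test system: mouse ABHD4 enzyme, wild type. Reagent: FP-Rh fluorescent activity-based probe, added after compound pre-incubation. Timing: pre-incubation 45 min, probe exposure 60 min, at 25 °C. Technique: FP readout, ex 525 nm / em 598 nm. Benchmarks: high control S159A mutant with DMSO, low control median of compound wells.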
DAGLB inh conf: DAGLB lipase inhibitors, retest, confirmation, biochemical, fluorescence, HEK293T membranes. shares compounds with DAGLB inh. HEK293T DAGLB membrane lysate, EnzChek fluorogenic substrate. inhibition, % at 5.17 µM. actives 73% (n = 190);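 active means mean inhibition over triplicate wells above a set limit taken from the primary lipase screen, cut at about 34% in these data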
HTRA1 conf: HTRA1 protease inhibitors, retest, confirmation, biochemical, fluorescence polarization. inhibition, % at 5.96 µM. AID 540248, 2011. shares compounds with HTRA1 inhibitor. actives 66% (n = 1,600). recombinant HTRA1, FP-rhodamine activity-based probe;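 active means mean inhibition over three repeats above a set limit taken from the earlier primary screen, cut at about 37% in these data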;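 further: inhibitors block probe binding so polarization drops and inhibition rises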
BSA probe FL: compounds interfering with TAMRA-BSA probe, counter-screen for TCR-CD3 interaction inhibitor project, biochemical, fluorescence, TAMRA-labeled BSA. shares compounds with TCR CD3 inh. TAMRA-labeled BSA probe fluorescence counterscreen. inhibition, % at 9.4 µM. actives 10% (n = 1,200). AID 652035, 2013; in the data active means inhibition above about 23%
TCR-CD3 inh conf: TCR-CD3 interaction inhibitors, retest, confirmation, biochemical, fluorescence, TAMRA-labeled TCR probe | shares compounds with TCR CD3 inh | TAMRA-labeled TCR probe fluorescence binding assay | inhibition, % at 9.4 µM | actives 48% (n = 1,200) | AID 652036, 2013
ABHD4 confirm: ABHD4 inhibitors, retest, confirmation, biochemical, fluorescence polarization, mouse; shares compounds with mABHD4 FP; actives 55% (n = 1,800); AID 720658, 2013; purified mABHD4, FP-Rh probe fluorescence polarization; inhibition, % at 8.92 µM;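 active means mean inhibition across replicates above the hit cutoff set in the primary screen, cut at about 30% in these data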
SIAE confirm: human SIAE inhibitors, retest, confirmation, biochemical, fluorescence polarization, FP-Rh probe, triplicate. actives 13% (n = 2,300). shares compounds with SIAE primary. inhibition, % at 9.66 µM. SIAE FP-Rh activity-based probe;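 active means mean inhibition of the replicates above the hit cutoff set in the primary screen, cut at about 17% in these data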;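 further: inhibitors lower polarization as more probe stays unbound to SIAE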
Hits are given with their value; . = inactive; / = not tested or not shown. Unless noted, no stated cut-off is given here; in the data, active means inhibition above about 19%; inactive means the rest.

SMILES	SIAE primary	HTRA1 inhibitor	DAGLB inh	TCR CD3 inh	mABHD4 FP	DAGLB inh conf	HTRA1 conf	ABHD4 confirm	others
Cc1ccc(S(=O)(=O)/N=C2\C=C(Nc3cccc(C(=O)O)c3)C(=O)c3ccccc32)c(C)c1	.	57.9	45.7	.	47.3	46.0	62.7	101.0
COc1cccc(-n2c(SCc3cc(=O)oc4cc(O)c(O)cc34)nc3ccccc3c2=O)c1	32	67	40	19	.	.	76	/	BSA probe FL=.;TCR-CD3 inh conf=32;SIAE confirm=.
C/C(=N\Nc1cc(C)nc(-c2ccccc2O)n1)c1ccccc1	.	.	.	.	.	/	/	/
O=C(O)c1ccccc1NS(=O)(=O)c1ccc(N/N=C/c2ccc(O)c(O)c2)c([N+](=O)[O-])c1	.	66	52	19	81	59	143	100	BSA probe FL=.;TCR-CD3 inh conf=43
Nc1nc(-c2ccccc2)c(N=Nc2cccc3ccccc23)s1	.	76	61	.	49	66	80	58
O=C(O)COc1ccccc1/C=N/Nc1ccc(S(=O)(=O)Nc2ccc(Cl)cc2)cc1[N+](=O)[O-]	.	54	40	.	63	40	88	79
C#CCNC(=O)C[C@H]1C[C@@]2(C(=O)OC)C(=C[C@H](C3CCCC3)O[C@@H]2C)N(Cc2ccccc2)C1=O	.	/	/	.	.	/	/	/
Oc1ccccc1-c1cnc2cccnn12	.	/	/	24	.	/	/	/	BSA probe FL=.;TCR-CD3 inh conf=.
Cc1cc2cc(CNS(=O)(=O)c3ccc4ccccc4c3)ccc2n1C	26	67	.	58	51	/	.	.	BSA probe FL=.;TCR-CD3 inh conf=.;SIAE confirm=.
CC(=O)NC(c1cc(Cl)c2cccnc2c1O)C1CC1 (configuration not stated)	.	.	.	.	.	/	/	/
O=[N+]([O-])c1ccccc1N/N=C/c1c[nH]c2ccccc12	18	78	58	.	49	61	76	89	SIAE confirm=21
CC(C1SC(=S)NC1=O)C1SC(=S)NC1=O (configuration not stated)	.	60	44	.	46	37	47	.
O=C(NNc1c2ccccc2nc2ccccc12)c1ccc(O)cc1O	28	.	39	.	35	53	/	62	SIAE confirm=.
CCC(=O)C1CCCN(C(=O)c2ccc(OC3CCN(C(=O)c4cccnc4)CC3)cc2)C1 (configuration not stated)	.	.	.	.	.	/	/	/
CC(C)(C)c1ccc(S(=O)(=O)/N=C2\C=C(NS(=O)(=O)c3ccccc3)C(=O)c3ccccc32)cc1	.	.	39.4	.	36.2	63.7	/	59.9
O=C1c2cccc(Cl)c2C(=O)c2c1cccc2N1CCCC1	.	65.1	44.4	.	65.6	63.8	64.7	85.4
Nc1cc([N+](=O)[O-])cc2oc(-c3ccccc3)cc12	.	45.4	36.9	.	.	36.9	38.4	/
COc1cc(/C=C2/C(=O)NN(c3ccc(Cl)c(Cl)c3)C2=O)cc([N+](=O)[O-])c1O	.	38	38	.	60	50	42	80
COC(=O)C1=C(C(=O)OC)SC(=C2C(=S)C(C)(C)N(C(=O)C3CC3)c3ccccc32)S1	.	45.0	41.4	.	.	47.1	52.2	/
O=C(NNc1c2ccccc2nc2ccccc12)c1ccccc1O	19	51	48	.	.	82	39	/	SIAE confirm=18
O=C1C(Cl)=C(Nc2ccc3cn[nH]c3c2)C(=O)c2ccccc21	18.4	46.8	.	.	46.3	/	74.8	53.8	SIAE confirm=.
O=c1[nH]nc(CNc2ccc(O)cc2)c2ccccc12	79	85	.	89	82	/	.	37	BSA probe FL=.;TCR-CD3 inh conf=.
Cc1ccc(S(=O)(=O)N2OC(c3ccccc3)C[C@H]2CC=C(c2ccccc2)c2ccccc2)cc1 (some centres not stated)	.	/	/	/	.	/	/	/
CC(Nc1cccc2ccccc12)C(=O)N/N=C/c1ccc([N+](=O)[O-])cc1 (configuration not stated)	.	.	.	.	.	/	/	/
Cc1ccc(S(=O)(=O)N2CCCC(C(=O)NCc3ccco3)C2)cc1 (configuration not stated)	.	/	/	/	.	/	/	/
SMILES	SIAE primary	HTRA1 inhibitor	DAGLB inh	TCR CD3 inh	mABHD4 FP	DAGLB inh conf	HTRA1 conf	ABHD4 confirm	others
N#C/C(=C\c1ccc(O)c([N+](=O)[O-])c1)c1nc2ccccc2s1	.	.	37.5	.	30.3	38.9	/	70.7
O=S1(=O)N[C@H](Cc2ccccc2)COc2cccc(N3CCCCC3)c21	.	/	/	.	.	/	/	/
O=C(NNS(=O)(=O)c1ccccc1[N+](=O)[O-])c1ccccc1Cl	.	.	.	.	.	/	/	/
COc1cc2c(cc1OC)[C@](C)(c1ccccc1)C[C@@H]2NCC=C(C)C	.	/	/	.	.	/	/	/
O=C(CN1CCN(S(=O)(=O)c2ccc(F)cc2)CC1)c1ccc(O)c(O)c1	.	.	.	.	.	/	/	/
CCN1CCCCC(NC(=O)c2ccccc2OC)C1=O (configuration not stated)	.	/	/	/	.	/	/	/
CCOc1cc(/C=C2\SC(=O)N(CC(=O)Nc3ccccc3F)C2=O)cc([N+](=O)[O-])c1O	.	.	.	.	.	/	/	/
Oc1ccc(O)c(C=NNC(=S)NC2CC3CC2C2C=CCC32)c1 (configuration not stated)	34.0	46.8	.	.	29.7	/	72.8	34.7	SIAE confirm=39.2
COc1cc2nc(Nc3ccc(C)c(C)c3)nc(N)c2cc1OC	.	.	.	.	.	/	/	/
CN1CCN(C(=O)c2cccc(-c3cc(O)c4ncccc4c3)c2)CC1	.	.	.	.	.	/	/	/
Cc1ccc(/C=C2/SC(=S)N(C3CCCCC3)C2=O)o1	.	.	.	.	.	/	/	/
CN1c2ccc(-c3cccc(F)c3)cc2[C@H]2[C@H](CCN2S(=O)(=O)c2cccc(F)c2)[C@H]1CO	.	/	/	/	.	/	/	/
CCCCc1ccc(C2C3=C(CC(C)(C)CC3=O)NC3=C2C(=O)c2ccccc23)cc1 (configuration not stated)	19	.	46	.	.	.	/	/	SIAE confirm=.
